Results taken from ChEMBL document CHEMBL1275365, “Synthetic analogues of the microtubule-stabilizing sponge alkaloid ceratamine A are more active than the natural product” (J Med Chem, 2010).
Converted amounts (≈) assume the structure as drawn. The source made the active and inactive calls. The rule behind the calls is not given here.

Key:
MCF7 [1] = assay: Antimitotic activity in human MCF7mp53 cells assessed as induction of mitotic arrest at 50 ug/mL after 20 hrs; assay type: functional, cell-based
Summary of the method: (§1)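 MCF-7mp53 cells in 96-well plates, treated in triplicate with compound at 1-50 μg/mL for 20 h at 37 °C. Plates spun 50g, 2 min, to keep mitotic cells attached. Cells fixed/permeabilized (3.7% formaldehyde, 0.1% Triton X-100 in TBS), blocked with 1% BSA. Mitotic cells stained with TG-3 antibody plus fluorescent secondary, nuclei with Hoechst 33342. High-content imaging gave percentage of cells in mitosis.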

MCF7 [2] = assay: Antimitotic activity in human MCF7mp53 cells assessed as cells arrested at mitotic stage at optimal concentration after 20 hrs; assay type: functional; summary of the method: as §1
MCF7 [3] = assay: Antimitotic activity in human MCF7mp53 cells assessed as induction of mitotic arrest after 20 hrs; assay type: functional, cell-based; details: MCF7, 20 h; summary of the method: as §1

Q: For `COc1c(C)cc(Cc2c3nc(N)nc-3ccn(C)c2=O)cc1C`, which Activity (MCF7 [1]) is on record?
A: Its Activity is “inactive”.

Q: For `CNc1nc2ccn(C)c(=O)c(Cc3ccc(OC)cc3)c-2n1` [DESBROMOCERATAMINE A], which Activity (MCF7 [2]) is on record?
A: Its Activity is 23%.

Q: And the IC50 (MCF7 [3])?
A: The IC50 was over 50 µg/mL.

Q: For `CNc1nc2ccn(C)c(=O)c(Cc3cc(C)c(OC)c(C)c3)c-2n1`, which Activity (MCF7 [2]) is on record?
A: Its Activity is 67%.

Q: What about the IC50 (MCF7 [3]) of the same compound?
A: Its IC50 is 3.5 µg/mL (≈ 10.3 µM).

Q: With `CNc1nc2ccn(C)c(=O)c(Cc3cc(Br)c(OC)c(Br)c3)c-2n1` [CERATAMINE A] as the compound, how does the Activity (MCF7 [2]) read?
A: Its Activity is 54%.

Q: And the IC50 (MCF7 [3])?
A: Its IC50 is 5 µg/mL (≈ 10.7 µM).

Q: How did the Activity (MCF7 [1]) turn out when `CNc1nc2ccn(C)c(=O)c(C(O)c3cc(C)c(OC)c(C)c3)c-2n1` (stereo unspecified) was run?
A: Its Activity is “inactive”.

Q: How did the Activity (MCF7 [2]) turn out when `COc1c(C)cc(Cc2c3nc(N(C)C)nc-3ccn(C)c2=O)cc1C` was run?
A: The Activity was 82%.

Q: And the IC50 (MCF7 [3])?
A: The IC50 was 3 µg/mL (≈ 8.51 µM).

Q: For `COc1c(C)cc(/C=C2/C(=O)N(C)C=Cc3nc(N(C)C(=O)C(F)(F)F)n(C)c32)cc1C`, which Activity (MCF7 [1]) is on record?
A: Its Activity is “inactive”.
